Data: ChEMBL document CHEMBL1136581, “Synthesis of dopamine transporter selective 3-[2-(diarylmethoxyethylidene)]-8-alkylaryl-8-azabicyclo[3.2.1]octanes” (Bioorg Med Chem Lett, 2003)

Columns and labels:
[1] = biological target: Sodium-dependent serotonin transporter (Rattus norvegicus, UniProt P31652); test: Binding affinity at serotonin transporter from rat caudate-putamen tissue by [3H]WIN-35428 displacement.; assay type: tissue-based
In short: (§1)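 Compounds were tested as oxalate salts. Ki values are the mean ± SEM of three experiments, each run in triplicate.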

[2] = biological target: Sodium-dependent dopamine transporter (Rattus norvegicus, UniProt P23977); test: Binding affinity at dopamine transporter from rat caudate-putamen tissue by [3H]WIN-35428 displacement.; in short: as §1
Chain of Sodium-dependent dopamine transporter (P23977 whole entry): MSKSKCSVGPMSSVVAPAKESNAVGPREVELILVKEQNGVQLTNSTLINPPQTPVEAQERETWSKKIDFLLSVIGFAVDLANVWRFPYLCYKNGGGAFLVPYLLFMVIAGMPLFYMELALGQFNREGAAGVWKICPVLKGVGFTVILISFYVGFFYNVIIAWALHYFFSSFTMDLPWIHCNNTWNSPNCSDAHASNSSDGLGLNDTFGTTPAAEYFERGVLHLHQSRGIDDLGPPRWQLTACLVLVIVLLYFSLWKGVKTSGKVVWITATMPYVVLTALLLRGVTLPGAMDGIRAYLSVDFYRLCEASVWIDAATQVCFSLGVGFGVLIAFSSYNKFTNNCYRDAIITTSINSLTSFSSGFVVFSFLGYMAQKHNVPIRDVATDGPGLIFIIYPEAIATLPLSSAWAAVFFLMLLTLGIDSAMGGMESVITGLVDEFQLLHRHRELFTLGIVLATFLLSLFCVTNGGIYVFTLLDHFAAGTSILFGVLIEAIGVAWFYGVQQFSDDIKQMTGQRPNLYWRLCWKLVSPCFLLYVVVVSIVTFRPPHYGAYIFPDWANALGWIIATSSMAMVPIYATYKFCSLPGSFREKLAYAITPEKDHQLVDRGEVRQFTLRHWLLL

[3] = biological target: Monoamine transporters; serotonin & dopamine (Rattus norvegicus) (UniProt P31652+P23977); test: Binding affinity towards serotonin transporter compared to dopamine transporter.; assay type: protein assay
Chain of Monoamine transporters; serotonin & dopamine (Rattus norvegicus) (P23977 whole entry, looked up): as the sequence (P23977 whole entry) above
Chain of Monoamine transporters; serotonin & dopamine (Rattus norvegicus) (P31652 whole entry, looked up): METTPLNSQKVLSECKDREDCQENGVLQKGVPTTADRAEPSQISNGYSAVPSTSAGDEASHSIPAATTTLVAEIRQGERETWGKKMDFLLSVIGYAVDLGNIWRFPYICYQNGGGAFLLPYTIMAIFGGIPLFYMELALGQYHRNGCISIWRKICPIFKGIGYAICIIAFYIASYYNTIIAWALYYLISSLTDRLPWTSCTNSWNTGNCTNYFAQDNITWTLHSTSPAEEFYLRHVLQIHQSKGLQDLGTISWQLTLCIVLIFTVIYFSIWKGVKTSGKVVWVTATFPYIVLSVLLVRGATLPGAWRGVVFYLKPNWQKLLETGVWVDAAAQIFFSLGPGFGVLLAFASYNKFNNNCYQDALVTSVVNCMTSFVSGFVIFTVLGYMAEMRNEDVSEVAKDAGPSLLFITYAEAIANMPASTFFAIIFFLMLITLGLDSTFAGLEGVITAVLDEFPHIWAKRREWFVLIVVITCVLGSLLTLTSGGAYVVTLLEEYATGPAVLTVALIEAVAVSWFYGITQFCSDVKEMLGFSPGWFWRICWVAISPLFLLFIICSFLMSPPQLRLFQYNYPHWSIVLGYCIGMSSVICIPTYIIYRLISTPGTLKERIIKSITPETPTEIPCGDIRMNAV

Chain of Sodium-dependent serotonin transporter (P31652 whole entry): as the sequence (P31652 whole entry, looked up) above

Compound | Ki [1] [nM] | Ki [2] [nM] | Ratio [3]
Oc1cccc(CN2C3CCC2CC(CCOC(c2ccc(F)cc2)c2ccc(F)cc2)C3)c1 (configuration not stated) | 651 | 20 | 33
CN1C2CCC1CC(CCOC(c1ccc(Cl)cc1)c1ccc(Cl)cc1)C2 (configuration not stated) | 1160 | 18 | 64
Clc1ccc(C(OCCC2CC3CCC(C2)N3CCCc2ccccc2)c2ccccc2)cc1 (configuration not stated) | 374 | 30 | 12
C(COC(c1ccccc1)c1ccccc1)=C1CC2CCC(C1)N2Cc1ccccc1 | 5420 | 48 | 113
Fc1ccc(C(OCCC2CC3CCC(C2)N3Cc2ccccc2)c2ccc(F)cc2)cc1 (configuration not stated) | 1430 | 5.7 | 251
Oc1ccc(CN2C3CCC2CC(CCOC(c2ccc(F)cc2)c2ccc(F)cc2)C3)cc1 (configuration not stated) | 809 | 30 | 27
c1ccc(CN2C3CCC2CC(CCOC(c2ccccc2)c2ccccc2)C3)cc1 (configuration not stated) | 4780 | – | 48
Clc1ccc(C(OCCC2CC3CCC(C2)N3CCCc2ccccc2)c2ccc(Cl)cc2)cc1 (configuration not stated) | 177 | 50 | 4
CN1C2CCC1CC(CCOC(c1ccccc1)c1ccc(Cl)cc1)C2 (configuration not stated) | 3430 | – | 71
Clc1ccc(C(OCCC2CC3CCC(C2)N3Cc2ccccc2)c2ccccc2)cc1 (configuration not stated) | 1940 | 82 | 24
CN1C2CCC1CC(CCOC(c1ccc(F)cc1)c1ccc(F)cc1)C2 (configuration not stated) | 2470 | 31 | 80
Fc1ccc(C(OCC[C@H]2C[C@H]3CC[C@@H](C2)N3CCCc2ccccc2)c2ccc(F)cc2)cc1 | 175 | 7.4 | –
CN1[C@@H]2CC[C@H]1C[C@@H](CCOC(c1ccccc1)c1ccccc1)C2 | 14100 | 58 | 243
Clc1ccc(C(OCCC2CC3CCC(C2)N3Cc2ccccc2)c2ccc(Cl)cc2)cc1 (configuration not stated) | 822 | 91 | 9
Fc1ccc(C(OCC=C2CC3CCC(C2)N3CCCc2ccccc2)c2ccc(F)cc2)cc1 | 562 | 3.7 | 152
c1ccc(CCCN2[C@@H]3CC[C@H]2C[C@@H](CCOC(c2ccccc2)c2ccccc2)C3)cc1 | 750 | 18 | 42
Fc1ccc(C(OCC=C2CC3CCC(C2)N3Cc2ccccc2)c2ccc(F)cc2)cc1 | 2220 | – | 281
